Test results: ChEMBL document CHEMBL3272286, “Inhibitors of Bacillus subtilis DNA polymerase III. Structure-activity relationships of 6-(phenylhydrazino)uracils” (J Med Chem, 1977)

Legend:
Bacillus subtilis [1] = experiment: Inhibition of wild type Bacillus subtilis DNA polymerase-3 using DNAase 1-treated DNA as template assessed as inhibition of dGTP truncated DNA synthesis by measuring incorporation of [3H]-TMP at 1 mM in presence of dithiothreitol relative to control
How it was run: (§1)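 dGTP-omitted pol III reaction, 30 °C, 5 min, in 0.05 mL: 20% glycerol, 50 mM Tris HCl pH 7.6, 10 mM MgCl2, 30 mM NaCl, 1.2 mM DNAase I-activated calf thymus DNA, 5 mM DTT, 0.1 mg/mL BSA, 10 μM each dATP, dCTP and [3H]-TTP, 0.005-0.1 unit enzyme. Read-out is acid-insoluble radioactivity. Ki is the inhibitor concentration giving 50% inhibition.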

Bacillus subtilis [2] = experiment: Resistance ratio of Ki for HPUra/HPiCyt-resistant Bacillus subtilis DNA polymerase-3/azp-12 mutant to Ki for wild type Bacillus subtilis DNA polymerase-3
Bacillus subtilis [3] = experiment: Inhibition of wild type Bacillus subtilis DNA polymerase-3 using DNAase 1-treated DNA as template assessed as inhibition of dGTP truncated DNA synthesis by measuring incorporation of [3H]-TMP at 20 uM in presence of dithiothreitol relative to control; how it was run: as §1
Bacillus subtilis [4] = experiment: Inhibition of HPUra/HPiCyt-resistant Bacillus subtilis DNA polymerase-3/azp-12 mutant using DNAase 1-treated DNA as template assessed as inhibition of dGTP truncated DNA synthesis by measuring incorporation of [3H]-TMP at 20 uM relative to control in presence of dithiothreitol; how it was run: as §1
[5] = Inhibition of wild type Bacillus subtilis DNA polymerase-3 using DNAase 1-treated DNA as template assessed as inhibition of dGTP truncated DNA synthesis by measuring incorporation of [3H]-TMP in presence of dithiothreitol; how it was run: as §1
[6] = Inhibition of HPUra/HPiCyt-resistant Bacillus subtilis DNA polymerase-3/azp-12 mutant using DNAase 1-treated DNA as template assessed as inhibition of dGTP truncated DNA synthesis by measuring incorporation of [3H]-TMP in presence of dithiothreitol; how it was run: as §1

| Ki [5] [µM] | SMILES | further results |
| --- | --- | --- |
|  | Cn1c(NNc2ccccc2)cc(=O)[nH]c1=O | inhibition (Bacillus subtilis [1]): < 10% |
|  | Nc1nc(NNc2ccc(O)cc2)cc(=O)[nH]1 | Ratio Ki (Bacillus subtilis [2]): 30 |
| 2.5 | Cc1cccc(NNc2cc(=O)[nH]c(=O)[nH]2)c1 | inhibition (Bacillus subtilis [3]): 80%; inhibition (Bacillus subtilis [4]): 85% |
| 209 | CS(=O)(=O)c1ccc(NNc2cc(=O)[nH]c(=O)[nH]2)cc1 |  |
| 0.7 | O=c1cc(NNc2cccc(F)c2)[nH]c(=O)[nH]1 |  |
| 1.4 | Cc1ccc(NNc2cc(=O)[nH]c(=O)[nH]2)cc1C |  |
| 8.8 | O=c1cc(NNc2ccc(O)c(Cl)c2)[nH]c(=O)[nH]1 |  |
| 7.2 | O=c1cc(NNc2ccccc2F)[nH]c(=O)[nH]1 |  |
|  | NNc1cc(=O)[nH]c(=O)[nH]1 | inhibition (Bacillus subtilis [1]): < 10% |
| 560 | CC(=O)Nc1ccc(NNc2cc(=O)[nH]c(=O)[nH]2)cc1 |  |
| 98 | O=C(O)c1ccc(NNc2cc(=O)[nH]c(=O)[nH]2)cc1 |  |
| 124 | Cc1cc(NNc2cc(=O)[nH]c(=O)[nH]2)cc(C)c1O |  |
| 0.4 | O=c1cc(NNc2ccc(O)cc2)[nH]c(=O)[nH]1 | Ratio Ki (Bacillus subtilis [2]): 50; Ki [6]: 20 µM |
| 1.1 | O=c1cc(NNc2cccc(Cl)c2)[nH]c(=O)[nH]1 |  |
| 1.6 | CCc1ccc(NNc2cc(=O)[nH]c(=O)[nH]2)cc1 |  |
| 0.5 | Cn1c(=O)cc(NNc2ccc(O)cc2)[nH]c1=O |  |
| 51.2 | Cc1cc(NNc2cc(=O)[nH]c(=O)[nH]2)ccc1O |  |

| Ki [5] [µM] | SMILES | further results |
| --- | --- | --- |
| 562 | CCc1ccccc1NNc1cc(=O)[nH]c(=O)[nH]1 |  |
| 2300 | CCCCc1ccc(NNc2cc(=O)[nH]c(=O)[nH]2)cc1 |  |
| 1.4 | O=c1cc(NNc2cccc(Br)c2)[nH]c(=O)[nH]1 |  |
| 3 | O=c1cc(NNc2ccc(F)cc2)[nH]c(=O)[nH]1 | inhibition (Bacillus subtilis [3]): 82%; inhibition (Bacillus subtilis [4]): 93% |
| 0.6 | O=c1cc(NNc2ccc(Cl)c(Cl)c2)[nH]c(=O)[nH]1 |  |
| 480 | CN(Nc1cc(=O)[nH]c(=O)[nH]1)c1ccccc1 |  |
| 0.7 | O=c1cc(NNc2ccc(Br)cc2)[nH]c(=O)[nH]1 | inhibition (Bacillus subtilis [3]): 82%; inhibition (Bacillus subtilis [4]): 95% |
| 0.5 | Cc1ccc(NNc2cc(=O)[nH]c(=O)[nH]2)cc1 | Ki [6]: 0.4 µM |
| 0.8 | Cc1ccc(NNc2cc(=O)[nH]c(=O)[nH]2)cc1Cl |  |
| 7.1 | Nc1ccc(NNc2cc(=O)[nH]c(=O)[nH]2)cc1 | Ki [6]: 76.4 µM |
| 234 | Cc1ccccc1NNc1cc(=O)[nH]c(=O)[nH]1 |  |
| 0.9 | O=c1cc(NNc2ccc(Cl)cc2)[nH]c(=O)[nH]1 | inhibition (Bacillus subtilis [3]): 91%; inhibition (Bacillus subtilis [4]): 95% |
| 1.6 | Cn1c(=O)cc(NNc2ccccc2)[nH]c1=O |  |
| 26.3 | O=c1cc(NNc2ccc([N+](=O)[O-])cc2)[nH]c(=O)[nH]1 |  |
|  | Nc1cc(O)nc(O)n1 | inhibition (Bacillus subtilis [1]): < 10% |
| 1.4 | O=c1cc(NNc2ccccc2)[nH]c(=O)[nH]1 | Ki [6]: 2.1 µM |
